# Measured values: ChEMBL document CHEMBL1152649, “Synthesis, cytotoxicity and human telomerase inhibition activities of a series of 1,2-heteroannelated anthraquinones and anthra[1,2-d]imidazole-6,11-dione homologues” (2009)
# Active and inactive are the calls of the source. No cut-off for these calls is given here.
# Experiments:
# MCF7 [1] = test: Antiproliferative activity against human MCF7 cells assessed as cell growth at 10 uM; assay type: functional; conditions: read-out: Activity
# Method in brief: (§1)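 NCI 60 cell line panel, single-dose screen (10^-5 M) run by the developmental therapeutics program protocol. Results are given as growth percent of treated cells relative to untreated control cells for each line.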
# DU-145 = test: Antiproliferative activity against human DU145 cells assessed as cell growth at 10 uM; assay type: functional; conditions: read-out: Activity; method in brief: as §1
# [2] = molecular target: Telomerase reverse transcriptase (Homo sapiens) (UniProt O14746); test: Inhibition of TERT in human H1299 cells assessed as residual transcriptional activity at 1 uM after 24 hrs by SEAP reporter gene assay; values are per cent of control
# Telomerase reverse transcriptase (Homo sapiens), sequence (O14746 whole entry): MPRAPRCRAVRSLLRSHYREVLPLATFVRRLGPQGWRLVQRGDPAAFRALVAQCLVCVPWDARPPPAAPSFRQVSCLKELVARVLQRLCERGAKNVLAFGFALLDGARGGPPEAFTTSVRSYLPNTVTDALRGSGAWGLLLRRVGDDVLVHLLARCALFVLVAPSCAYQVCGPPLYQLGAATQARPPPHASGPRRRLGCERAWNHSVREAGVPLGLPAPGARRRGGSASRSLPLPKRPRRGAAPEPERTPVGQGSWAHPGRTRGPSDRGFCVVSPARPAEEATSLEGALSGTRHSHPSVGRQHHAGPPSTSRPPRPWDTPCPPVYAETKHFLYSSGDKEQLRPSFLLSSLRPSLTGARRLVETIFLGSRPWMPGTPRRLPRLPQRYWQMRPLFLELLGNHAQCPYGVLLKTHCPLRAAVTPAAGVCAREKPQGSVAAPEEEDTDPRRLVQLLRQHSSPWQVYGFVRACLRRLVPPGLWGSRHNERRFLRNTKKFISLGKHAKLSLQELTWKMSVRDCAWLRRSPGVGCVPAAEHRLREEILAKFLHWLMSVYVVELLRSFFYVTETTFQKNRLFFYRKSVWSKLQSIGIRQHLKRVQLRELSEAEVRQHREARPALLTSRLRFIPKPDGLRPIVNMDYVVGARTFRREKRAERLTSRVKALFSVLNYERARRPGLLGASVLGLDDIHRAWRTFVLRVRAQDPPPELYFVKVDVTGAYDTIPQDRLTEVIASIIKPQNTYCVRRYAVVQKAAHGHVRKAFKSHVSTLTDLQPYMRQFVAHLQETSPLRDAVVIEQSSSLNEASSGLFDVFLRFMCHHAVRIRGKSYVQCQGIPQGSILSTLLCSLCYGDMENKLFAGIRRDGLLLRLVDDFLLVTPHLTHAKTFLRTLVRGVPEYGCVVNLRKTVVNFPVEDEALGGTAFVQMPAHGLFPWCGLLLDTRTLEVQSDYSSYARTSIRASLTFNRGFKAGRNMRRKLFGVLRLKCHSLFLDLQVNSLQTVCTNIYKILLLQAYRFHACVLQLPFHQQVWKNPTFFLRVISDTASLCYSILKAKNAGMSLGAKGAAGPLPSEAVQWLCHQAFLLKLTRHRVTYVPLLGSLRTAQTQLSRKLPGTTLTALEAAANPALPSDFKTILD
# HT-29 = test: Antiproliferative activity against human HT-29 cells assessed as cell growth at 10 uM; assay type: functional; conditions: read-out: Activity; method in brief: as §1
# SW-620 = test: Antiproliferative activity against human SW620 cells assessed as cell growth at 10 uM; assay type: functional; conditions: read-out: Activity
# Method in brief: (§2)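 NCI 60 cell line panel, single dose (10^-5 M), run per the Developmental Therapeutics Program protocol (one dose mean graph). Each result is the growth percentage of treated cells relative to untreated control cells.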
# NCI-H226 [3] = test: Antiproliferative activity against human NCI-H226 cells assessed as cell growth at 10 uM; assay type: functional; conditions: read-out: Activity; method in brief: as §1
# [4] = molecular target: Telomerase reverse transcriptase (Homo sapiens) (UniProt O14746); test: Inhibition of TERT in human H1299 cells assessed as residual transcriptional activity at 100 uM after 24 hrs by SEAP reporter gene assay; values are per cent of control
# HCT-15 [5] = test: Antiproliferative activity against human HCT15 cells assessed as cell growth at 10 uM; assay type: functional; conditions: read-out: Activity; method in brief: as §1
# [6] = molecular target: Telomerase reverse transcriptase (Homo sapiens) (UniProt O14746); test: Inhibition of telomerase in human H1299 cells up to 100 uM by TRAP assay; assay type: cell-based
# Method in brief: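 PCR-based telomeric repeat amplification protocol (TRAP). The telomerase source was total lysate of H1299 lung cancer cells, with protein measured against BSA standards. Controls were extract without inhibitor and RNase A-treated extract.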
# MOLT-4 [7] = test: Antiproliferative activity against human MOLT4 cells assessed as cell growth at 10 uM; assay type: functional; conditions: read-out: Activity; method in brief: as §1
# SF-539 = test: Antiproliferative activity against human SF539 cells assessed as cell growth at 10 uM; assay type: functional; conditions: read-out: Activity; method in brief: as §1
# SK-OV-3 [8] = test: Antiproliferative activity against human SKOV3 cells assessed as cell growth at 10 uM; assay type: functional; conditions: read-out: Activity; method in brief: as §1
# KM12 = test: Antiproliferative activity against human KM12 cells assessed as cell growth at 10 uM; assay type: functional; conditions: read-out: Activity; method in brief: as §1
# UACC-62 [9] = test: Antiproliferative activity against human UACC62 cells assessed as cell growth at 10 uM; assay type: functional; conditions: read-out: Activity; method in brief: as §2
# EKVX = test: Antiproliferative activity against human EKVX cells assessed as cell growth at 10 uM; assay type: functional; conditions: read-out: Activity; method in brief: as §1
# NCI-H522 = test: Growth inhibition of human NCI-H522 cells; assay type: functional
# Method in brief: (§3)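 NCI 60 cancer cell line screen run per the Developmental Therapeutics Program protocol. Dose–response curves were plotted against log10 drug concentration for each cell line within its subpanel, and mean graph midpoint values were calculated.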
# A549 = test: Growth inhibition of human A549 cells; assay type: functional; method in brief: as §3
# SF-295 = test: Growth inhibition of human SF295 cells; assay type: functional
# Method in brief: (§4)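 Assayed in the NCI 60 human cancer cell line panel under the Developmental Therapeutics Program protocol. For each line, dose–response curves were plotted against log10 drug concentration. In the one-dose screen at 10^-5 M, growth was given as percent of untreated control cells, and mean graph midpoint values were averaged.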
# SNB-19 = test: Growth inhibition of human SNB19 cells; assay type: functional; method in brief: as §4
# MDA-MB-231 = test: Growth inhibition of human MDA-MB-231 cells; assay type: functional; method in brief: as §3
# UACC-257 = test: Growth inhibition of human UACC257 cells; assay type: functional; method in brief: as §4
# OVCAR-3 = test: Growth inhibition of human OVCAR-3 cells; assay type: functional; method in brief: as §3
# OVCAR-5 = test: Growth inhibition of human OVCAR5 cells; assay type: functional; method in brief: as §3
# MCF7 [10] = test: Growth inhibition of human MCF7 cells; assay type: functional; method in brief: as §3
# SK-MEL-28 = test: Growth inhibition of human SK-MEL-28 cells; assay type: functional; method in brief: as §4
# OVCAR-8 = test: Growth inhibition of human OVCAR8 cells; assay type: functional; method in brief: as §3
# SF-268 = test: Growth inhibition of human SF268 cells; assay type: functional; method in brief: as §4
# SN12C = test: Growth inhibition of human SN12C cells; assay type: functional; method in brief: as §4
# HCT-15 [11] = test: Growth inhibition of human HCT15 cells; assay type: functional; method in brief: as §3
# SK-OV-3 [12] = test: Growth inhibition of human SKOV3 cells; assay type: functional; method in brief: as §4
# U-251 = test: Growth inhibition of human U251 cells; assay type: functional; method in brief: as §4
# NCI-H226 [13] = test: Growth inhibition of human NCI-H226 cells; assay type: functional; method in brief: as §3
# MOLT-4 [14] = test: Growth inhibition of human MOLT4 cells; assay type: functional; method in brief: as §3
# COLO 205 = test: Growth inhibition of human COLO205 cells; assay type: functional; method in brief: as §3
# [15] = Growth inhibition of human Hs 578T cells; assay type: functional; method in brief: as §3
# UACC-62 [16] = test: Growth inhibition of human UACC62 cells; assay type: functional; method in brief: as §4
# A498 = test: Growth inhibition of human A498 cells; assay type: functional; method in brief: as §3
# K562 = test: Growth inhibition of human K562 cells; assay type: functional; method in brief: as §3
# HOP-92 = test: Growth inhibition of human HOP92 cells; assay type: functional; method in brief: as §3
# [17] = read-out: LC50 (the source's name)
compound,measurement,setting,value
O=C1c2ccccc2C(=O)c2c1ccc1nc(-c3ccc(Br)cc3)[nH]c21,growth at 10 µM,MCF7 [1],75.3%
same,growth at 10 µM,DU-145,113%
same,residual activity,[2],89%
same,growth at 10 µM,HT-29,98.8%
same,growth at 10 µM,SW-620,95%
same,growth at 10 µM,NCI-H226 [3],103%
same,residual activity,[4],36%
same,growth at 10 µM,HCT-15 [5],96.6%
same,inhibition,[6],inactive
same,growth at 10 µM,MOLT-4 [7],101%
same,growth at 10 µM,SF-539,103%
same,growth at 10 µM,SK-OV-3 [8],105%
same,growth at 10 µM,KM12,102%
same,growth at 10 µM,UACC-62 [9],105%
same,growth at 10 µM,EKVX,82.7%
CN(C)c1ccc(-c2nc3ccc4c(c3[nH]2)C(=O)c2ccccc2C4=O)cc1,growth at 10 µM,MCF7 [1],67.4%
same,growth at 10 µM,DU-145,99.9%
same,residual activity,[2],92%
same,growth at 10 µM,HT-29,105%
same,growth at 10 µM,SW-620,103%
same,growth at 10 µM,NCI-H226 [3],89.3%
same,residual activity,[4],21%
same,growth at 10 µM,HCT-15 [5],107%
same,inhibition,[6],inactive
same,growth at 10 µM,MOLT-4 [7],101%
same,growth at 10 µM,SF-539,111%
same,growth at 10 µM,SK-OV-3 [8],202%
same,growth at 10 µM,KM12,98%
same,growth at 10 µM,UACC-62 [9],85.8%
same,growth at 10 µM,EKVX,91.9%
CCc1nc2ccc3c(c2[nH]1)C(=O)c1ccccc1C3=O,growth at 10 µM,MCF7 [1],69.8%
same,GI50,NCI-H522,28.3 µM
same,TGI,NCI-H522,> 100 µM
same,CC50,NCI-H522; [17],> 100 µM
same,growth at 10 µM,DU-145,61.6%
same,GI50,A549,28.5 µM
same,TGI,A549,> 100 µM
same,CC50,A549; [17],> 100 µM
same,GI50,SF-295,4.15 µM
same,TGI,SF-295,> 100 µM
same,CC50,SF-295; [17],> 100 µM
same,GI50,SNB-19,18.1 µM
same,TGI,SNB-19,> 100 µM
same,CC50,SNB-19; [17],> 100 µM
same,residual activity,[2],70%
same,growth at 10 µM,HT-29,64.5%
same,growth at 10 µM,SW-620,73.1%
same,growth at 10 µM,NCI-H226 [3],75.9%
same,GI50,MDA-MB-231,8.86 µM
same,TGI,MDA-MB-231,> 100 µM
same,GI50,UACC-257,47.2 µM
same,TGI,UACC-257,> 100 µM
same,CC50,UACC-257; [17],> 100 µM
same,GI50,OVCAR-3,16.5 µM
same,TGI,OVCAR-3,> 100 µM
same,CC50,OVCAR-3; [17],> 100 µM
same,residual activity,[4],25%
same,GI50,OVCAR-5,77.4 µM
same,TGI,OVCAR-5,> 100 µM
same,CC50,OVCAR-5; [17],> 100 µM
same,growth at 10 µM,HCT-15 [5],42.2%
same,GI50,MCF7 [10],13 µM
same,TGI,MCF7 [10],> 100 µM
same,CC50,MCF7 [10]; [17],> 100 µM
same,GI50,SK-MEL-28,> 100 µM
same,TGI,SK-MEL-28,> 100 µM
same,CC50,SK-MEL-28; [17],> 100 µM
same,GI50,OVCAR-8,23.2 µM
same,TGI,OVCAR-8,> 100 µM
same,CC50,OVCAR-8; [17],> 100 µM
same,GI50,SF-268,20.3 µM
same,TGI,SF-268,> 1000 µM
same,CC50,SF-268; [17],> 100 µM
same,GI50,SN12C,13.6 µM
same,TGI,SN12C,> 100 µM
same,CC50,SN12C; [17],> 100 µM
same,GI50,HCT-15 [11],3.39 µM
same,TGI,HCT-15 [11],> 100 µM
same,CC50,HCT-15 [11]; [17],> 100 µM
same,GI50,SK-OV-3 [12],2.59 µM
same,TGI,SK-OV-3 [12],> 100 µM
same,CC50,SK-OV-3 [12]; [17],> 100 µM
same,GI50,U-251,16.3 µM
same,TGI,U-251,> 100 µM
same,CC50,U-251; [17],> 100 µM
same,GI50,NCI-H226 [13],2.46 µM
same,TGI,NCI-H226 [13],> 100 µM
same,CC50,NCI-H226 [13]; [17],> 100 µM
same,GI50,MOLT-4 [14],4.22 µM
same,TGI,MOLT-4 [14],> 100 µM
same,CC50,MOLT-4 [14]; [17],> 100 µM
same,inhibition,[6],inactive
same,GI50,COLO 205,8.95 µM
same,TGI,COLO 205,> 100 µM
same,CC50,COLO 205; [17],> 100 µM
same,growth at 10 µM,MOLT-4 [7],64.2%
same,growth at 10 µM,SF-539,83.2%
same,GI50,[15],> 100 µM
same,TGI,[15],> 100 µM
same,GI50,UACC-62 [16],8.09 µM
same,TGI,UACC-62 [16],> 100 µM
same,CC50,UACC-62 [16]; [17],> 100 µM
same,GI50,A498,> 100 µM
same,TGI,A498,> 100 µM
same,CC50,A498; [17],> 100 µM
same,GI50,K562,> 100 µM
same,TGI,K562,> 100 µM
same,growth at 10 µM,SK-OV-3 [8],25.8%
same,growth at 10 µM,KM12,72.9%
same,growth at 10 µM,UACC-62 [9],51.4%
same,GI50,HOP-92,9.84 µM
same,TGI,HOP-92,7.58 µM
same,CC50,HOP-92; [17],> 100 µM
same,growth at 10 µM,EKVX,52.3%
